PLK1 PBD inh – Plk1 (human) PBD binding inhibition; inhibition, %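 (tested at about 20 µM)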; AID 693; P53350; Plk1 PBD phosphopeptide binding, fluorescence polarization; 0.13% of 97,000 active; in the data active = inhibition above about 34%, passing the limit was not always enough
PLK1 kinase inh – blocks human PLK1 kinase activity. P53350. inhibition, % at 10 µM. 0.53% of 97,000 active. recombinant PLK1 kinase, TR-FRET peptide phosphorylation;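 active = inhibition of 50% or more in the single-concentration screen; inactive = inhibition below 50%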;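 also: 0% = DMSO max control and 100% = H-89 dihydrochloride min control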
F-actin modifier – modifiers of cytoskeleton assembly. 0.18% of 91,000 active. inhibition, % at 2 µM. HUVEC TNFa F-actin phalloidin imaging, high content;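 active = inhibition above the batch mean plus 3 SD and confirmed as a hit by visual image inspection, cut at about 30% in these data, passing the limit was not always enough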
FAK blocker – inhibitors of human focal adhesion kinase; Q05397; inhibition, %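 (tested at 7 µM)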; 0.84% of 97,000 active; biochemical FAK kinase activity assay;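 also: 0% = DMSO and 100% = reference compound high control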
E-sel TNF inh – TNF alpha driven E-selectin expression inhibition. HUVEC TNFa-induced E-selectin immunofluorescence, high content. inhibition, % at 2 µM. 0.71% of 120,000 active. AID 1246;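 active = inhibition above the batch mean plus 3 SD, and confirmed as a hit on visual image review, cut at about 43% in these data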;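 also: 0% = TNF-stimulated DMSO wells and 100% = unstimulated control wells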
HIV Rev-RRE inh – HIV Rev-RRE protein-RNA interaction inhibition | P05866 | Rev peptide-RRE RNA binding, FRET | inhibition, % at 8 µM | 0.79% of 97,000 active | AID 704;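 active = inhibition above the screen-wide mean plus 3 SD, cut at about 35% in these data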;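 also: 0% = median DMSO wells and 100% = median Neomycin B control wells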
Target sequence (P05866 whole entry, looked up): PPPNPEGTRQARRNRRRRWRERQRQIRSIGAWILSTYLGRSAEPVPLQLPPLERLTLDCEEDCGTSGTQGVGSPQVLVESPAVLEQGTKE
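Assay system: Rev peptide and RRE RNA, both fluorescently labelled; times: 5 min preincubation and 15 min binding, 25 °C; detection: FRET, ex 480 nm, em 540 and 671 nm; read-out basis: % inhibition from 671/540 nm acceptor-to-donor ratio, scaled between controls; benchmarks: DMSO low control, neomycin B high control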
FAK inh conf – confirmation of human focal adhesion kinase (FAK) inhibitors | shares compounds with FAK blocker | inhibition, % at 7 µM | FAK kinase biochemical inhibition assay | 28% of 750 active
Numbers without * were called inactive. This is a sample that favours compounds with a hit; in the whole collection about 2.2% have one here. Rule as the data show it, unless noted: active = inhibition above about 19%; inactive = the rest.

Cc1c(N2C(=O)c3ccc(Br)cc3C2=O)c(=O)n(-c2ccccc2)n1C was read as PLK1 PBD inh -1, PLK1 kinase inh -11, F-actin modifier 3, FAK blocker 5, E-sel TNF inh -30 and HIV Rev-RRE inh 10.
Screening Oc1ccccc1-c1nnc(-c2ccc(C(F)(F)F)cc2)o1 returned PLK1 PBD inh -11, PLK1 kinase inh -3, F-actin modifier -5, FAK blocker -1, E-sel TNF inh 7 and HIV Rev-RRE inh 12.
For Cc1cc(C(=O)Nc2cccc3ncccc23)no1 the results were PLK1 PBD inh 7, PLK1 kinase inh -3, F-actin modifier 0, FAK blocker -7, E-sel TNF inh 16 and HIV Rev-RRE inh 1.
For C/C(=N\NC(=O)CN1CCN(Cc2ccc(C)cc2)CC1)c1ccncc1 the results were E-sel TNF inh 8.
Screening OC(COc1ccc(C2C=CCC2)cc1)CN1CCCCC1 (stereo unspecified) returned PLK1 PBD inh 10, PLK1 kinase inh 24, F-actin modifier -33, FAK blocker 22*, HIV Rev-RRE inh 2 and FAK inh conf 8.
For Cc1ccc(OCC(=O)Nc2ccc(N3CCCC3)cc2)cc1C the results were PLK1 PBD inh -10, PLK1 kinase inh -18, F-actin modifier 12, FAK blocker 14, E-sel TNF inh 10 and HIV Rev-RRE inh 1.
`CCOc1ccc(N=C2NC(=O)S/C2=C\c2ccc(Cl)cc2)cc1` gave PLK1 PBD inh 14, PLK1 kinase inh -11, F-actin modifier 23, FAK blocker 33*, E-sel TNF inh -17, HIV Rev-RRE inh 4 and FAK inh conf 51*.
`CC(Sc1nnc(Cc2cccs2)n1C1CCCCC1)C(N)=O` (stereo unspecified) gave PLK1 PBD inh 30, PLK1 kinase inh -12, F-actin modifier -1, FAK blocker 26*, E-sel TNF inh -1, HIV Rev-RRE inh 4 and FAK inh conf -1.
Screening Cc1ccc(/C=C2\NC(=S)NC2=O)cc1[N+](=O)[O-] returned E-sel TNF inh -6.
For N/C(Cc1cccs1)=N\OC(=O)COc1ccccc1Cl the results were PLK1 PBD inh -3, PLK1 kinase inh -4, F-actin modifier 4, FAK blocker 5, E-sel TNF inh -5 and HIV Rev-RRE inh 2.
O=C(NNS(=O)(=O)c1ccccc1)c1cc2cc3ccccc3nc2s1 was read as PLK1 PBD inh 15, PLK1 kinase inh -5, F-actin modifier -30, FAK blocker 4, E-sel TNF inh -31 and HIV Rev-RRE inh 11.
CCc1c(C)c(C#N)c2nc3ccccc3n2c1-n1nc(C)cc1C was read as E-sel TNF inh 21.
`COCCNC(=O)c1c(N)n(CCCn2ccnc2)c2nc3ccccc3nc12` gave PLK1 PBD inh -11, PLK1 kinase inh -3, F-actin modifier -14, FAK blocker 24*, E-sel TNF inh -10, HIV Rev-RRE inh 14 and FAK inh conf -1.
`COc1ccc2nc(C)cc(SCC(=O)N/N=C/c3cccc4ccccc34)c2c1` gave PLK1 PBD inh 18, PLK1 kinase inh -11, F-actin modifier -6, FAK blocker 32*, HIV Rev-RRE inh -4 and FAK inh conf 23*.
Screening COC(=O)C1=C(C)NC2=C(C(=O)CC(c3cccs3)C2)C1c1ccsc1 (stereo unspecified) returned PLK1 PBD inh -9, PLK1 kinase inh -13, F-actin modifier -24, FAK blocker 22*, HIV Rev-RRE inh -3 and FAK inh conf 21*.
`Cc1nn(CC(=O)Nc2ccc3c(c2)oc2ccccc23)c(=O)c2ccccc12` gave PLK1 PBD inh -3, PLK1 kinase inh -5, F-actin modifier 1, FAK blocker 29*, E-sel TNF inh 22, HIV Rev-RRE inh 0 and FAK inh conf 16.
COc1ccc(-c2nc3ccc(N4CCCC4)cc3c(=O)[nH]2)cc1OC was read as PLK1 PBD inh -11, PLK1 kinase inh -7, F-actin modifier -11, FAK blocker 28*, HIV Rev-RRE inh -3 and FAK inh conf 10.
Screening CCOC(=O)c1cccc2c1-c1ccccc1/C2=N/O returned PLK1 PBD inh -8, PLK1 kinase inh -1, F-actin modifier -2, FAK blocker 49*, E-sel TNF inh -13, HIV Rev-RRE inh 11 and FAK inh conf 26*.
For Cc1nc2ccccc2n1-c1ccccc1 the results were PLK1 PBD inh -8, PLK1 kinase inh -4, F-actin modifier 18, FAK blocker 4 and HIV Rev-RRE inh 8.
CCOc1ccc2nc(SCC(=O)N3CCCCCC3)c(C#N)cc2c1 was read as PLK1 PBD inh -2, PLK1 kinase inh -8, F-actin modifier 7, FAK blocker 25*, E-sel TNF inh 4, HIV Rev-RRE inh 9 and FAK inh conf 9.
COc1ccc(-n2cnc3sc(-c4ccccc4)cc3c2=O)cc1 was read as PLK1 PBD inh -4, PLK1 kinase inh -14, F-actin modifier 11, FAK blocker -4, E-sel TNF inh -43 and HIV Rev-RRE inh 5.
Cn1c(SCC(=O)Nc2ccc3nc(SCC(=O)N4CCCC4)sc3c2)nnc1-c1ccccc1 was read as PLK1 PBD inh 11, PLK1 kinase inh -6, F-actin modifier 10, FAK blocker 25*, E-sel TNF inh -38, HIV Rev-RRE inh 1 and FAK inh conf 9.
`COc1ccc(-c2nc(-c3cccs3)c(-c3cccs3)[nH]2)cc1OC` gave PLK1 PBD inh 0, PLK1 kinase inh -17, F-actin modifier -9, FAK blocker 22*, E-sel TNF inh 13, HIV Rev-RRE inh 12 and FAK inh conf 23*.
For CCN1C(=O)C2(C(C#N)=C(N)Oc3cc(C)oc(=O)c32)c2ccccc21 (stereo unspecified) the results were PLK1 PBD inh -6, PLK1 kinase inh -6, F-actin modifier -4, FAK blocker 1, E-sel TNF inh 12 and HIV Rev-RRE inh 6.
CCOC(=O)c1cnn(-c2ncnc3sc4c(c23)CCC4)c1N was read as PLK1 PBD inh 9, PLK1 kinase inh -11, FAK blocker 26*, HIV Rev-RRE inh 8 and FAK inh conf 17.
For COC(=O)Cn1nc(-c2ccc(C)cc2)c2ccccc2c1=O the results were E-sel TNF inh -13.
CC(=O)N1CCN(c2ccc(Nc3ncnc4c3oc3ccccc34)cc2)CC1 was read as PLK1 PBD inh 9, PLK1 kinase inh -11, F-actin modifier -8, FAK blocker 24*, E-sel TNF inh 20, HIV Rev-RRE inh -2 and FAK inh conf 16.

High-throughput results deposited in PubChem BioAssay by several laboratories.
